From ChEMBL document CHEMBL5705901, “Exploiting selective BCL-2 family inhibitors to dissect cell survival dependencies and define improved strategies for cancer therapy” (Sci Transl Med, 2015)

Legend:
[1] = molecular target: Apoptosis regulator Bcl-2 (Homo sapiens, UniProt P10415); test: Binding affinity to Bcl-2 (unknown origin) assessed as dissociation constant incubated for 1 hrs by TR-FRET assay
[2] = molecular target: Bcl-2-like protein 1 (Homo sapiens, UniProt Q07817); test: Binding affinity to Bcl-xl (unknown origin) assessed as dissociation constant incubated for 1 hrs by TR-FRET assay
[3] = molecular target: Induced myeloid leukemia cell differentiation protein Mcl-1 (Homo sapiens, UniProt Q07820); test: Binding affinity to MCL-1 (unknown origin) assessed as dissociation constant incubated for 1 hrs by TR-FRET assay
[4] = molecular target: T1, Bcl-2-like protein 2 (Homo sapiens, UniProt Q92843); test: Binding affinity to BCL-W (unknown origin) assessed as dissociation constant incubated for 1 hrs by TR-FRET assay
T1 sequence (Q92843 whole entry): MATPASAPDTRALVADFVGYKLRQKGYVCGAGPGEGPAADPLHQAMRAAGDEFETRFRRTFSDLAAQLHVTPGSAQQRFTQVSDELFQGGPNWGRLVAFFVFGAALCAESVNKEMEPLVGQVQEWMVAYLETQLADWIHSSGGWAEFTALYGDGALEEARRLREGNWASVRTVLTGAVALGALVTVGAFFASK

[5] = tested on: MOLT-4; test: Antiproliferative activity against Bcl-xl dependent human MOLT-4 cells assessed as reduction in cell viability by measuring effect concentration by CellTiter-Glo reagent based assay; format: functional
[6] = Toxicity in Sprague-Dawley rat assessed as inhibition of granulopoiesis by measuring reduction in neutrophil count at 30 mg/kg, po administered daily for 5 days measured on day 6 by microscopic analysis relative to control; format: organism-based; parameters: scale not given: the % may be the effect or the level left; conditions: in vivo, 144 h, time 6 day
Method in brief: (§1)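 Male Sprague-Dawley rats, n = 10 per group: docetaxel 5 mg/kg i.v. once, or oral inhibitor daily for 5 days (30, 50 or 7 mg/kg depending on agent), alone or combined with docetaxel, against vehicles. Total neutrophil and platelet counts in blood collected on day 6; Tukey-Kramer test versus vehicle.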

[7] = Toxicity in Sprague-Dawley rat assessed as inhibition of granulopoiesis by measuring reduction in neutrophil count at 30 mg/kg, po administered daily for 5 days measured on day 6 in the presence of docetaxel by microscopic analysis relative to control; format: organism-based; conditions: in vivo, 144 h, time 6 day; method in brief: as §1
[8] = Toxicity in Sprague-Dawley rat assessed as inhibition of […] by measuring reduction in circulating platelets at 30 mg/kg, po administered daily for 5 days and measured on day 6 by microscopic analysis; format: organism-based; conditions: in vivo, 144 h, time 6 day; method in brief: as §1
[9] = Toxicity in Sprague-Dawley rat assessed as inhibition of granulopoiesis by measuring reduction in neutrophil count at 50 mg/kg, po administered daily for 5 days measured on day 6 by microscopic analysis relative to control; format: organism-based; parameters: scale not given: the % may be the effect or the level left; conditions: in vivo, 144 h, time 6 day; method in brief: as §1
[10] = Toxicity in Sprague-Dawley rat assessed as inhibition of granulopoiesis by measuring reduction in neutrophil count at 50 mg/kg, po administered daily for 5 days measured on day 6 in presence of docetaxel by microscopic analysis relative to control; format: organism-based; conditions: in vivo, 144 h, time 6 day; method in brief: as §1
[11] = Toxicity in Sprague-Dawley rat assessed as inhibition of […] by measuring reduction in circulating platelets at 50 mg/kg, po administered daily for 5 days and measured on day 6 by microscopic analysis; format: organism-based; conditions: in vivo, 144 h, time 6 day; method in brief: as §1

Sequence of Bcl-2-like protein 1 (Q07817 whole entry): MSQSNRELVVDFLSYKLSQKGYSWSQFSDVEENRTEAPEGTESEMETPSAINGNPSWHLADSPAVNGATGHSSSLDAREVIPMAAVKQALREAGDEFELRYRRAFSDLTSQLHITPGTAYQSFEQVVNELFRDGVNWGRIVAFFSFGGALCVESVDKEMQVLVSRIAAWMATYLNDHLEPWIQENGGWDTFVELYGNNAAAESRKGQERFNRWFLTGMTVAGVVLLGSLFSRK
Sequence of Induced myeloid leukemia cell differentiation protein Mcl-1 (Q07820 whole entry): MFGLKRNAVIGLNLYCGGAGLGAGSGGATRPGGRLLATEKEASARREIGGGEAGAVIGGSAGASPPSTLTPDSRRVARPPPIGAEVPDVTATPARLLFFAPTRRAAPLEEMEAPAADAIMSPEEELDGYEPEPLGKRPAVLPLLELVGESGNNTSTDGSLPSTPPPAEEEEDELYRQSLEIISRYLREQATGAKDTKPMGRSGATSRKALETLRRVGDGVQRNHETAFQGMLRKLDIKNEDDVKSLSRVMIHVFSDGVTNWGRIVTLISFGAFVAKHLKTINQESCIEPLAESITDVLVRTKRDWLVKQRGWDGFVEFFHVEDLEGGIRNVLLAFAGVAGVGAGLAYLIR
Sequence of Apoptosis regulator Bcl-2 (P10415 whole entry): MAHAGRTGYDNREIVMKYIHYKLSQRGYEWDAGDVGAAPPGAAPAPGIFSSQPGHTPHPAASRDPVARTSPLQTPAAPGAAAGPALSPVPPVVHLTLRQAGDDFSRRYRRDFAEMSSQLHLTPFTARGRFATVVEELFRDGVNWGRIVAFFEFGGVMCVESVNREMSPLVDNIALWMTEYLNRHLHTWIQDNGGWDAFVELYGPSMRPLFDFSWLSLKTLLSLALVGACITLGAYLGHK

Structure (SMILES)	Ki [1]	Ki [2]	Ki [3]	Ki [4]	EC50 [5]	Activity [6]	Activity [7]	Activity [8]	Activity [9]	Activity [10]	Activity [11]
CC1(C)CCC(CN2CCN(c3ccc(C(=O)NS(=O)(=O)c4ccc(N[C@H](CCN5CCOCC5)CSc5ccccc5)c(S(=O)(=O)C(F)(F)Cl)c4)cc3)CC2)=C(c2ccc(Cl)cc2)C1	0.048 nM	0.463 nM	> 3900 nM	2 nM	134 nM	41%	Toxic	Toxic	–	–	–
CO[C@H]1CC[C@H](CNc2ccc(S(=O)(=O)NC(=O)c3ccc(N4CCN(CC5=C(c6ccc(Cl)cc6)CC(C)(C)CC5)CC4)cc3Oc3cnc4[nH]ccc4c3)cc2[N+](=O)[O-])CC1 [A-1211212]	< 0.01 nM	14 nM	> 444 nM	852 nM	> 5000 nM	–	–	–	41%	Toxic	Non-Toxic
